An excerpt weighted towards active compounds, which were near 5.2% of everything screened.
ZTA counter = ZTA (EBV) inhibition in EBNA-1 counter-screen; P03206; ZTA-DNA binding, fluorescence polarization; inhibition, % at 11 µM; 0.15% of 320,000 active; AID 2234; in the data active means inhibition above about 33%
Target sequence (P03206 whole entry, looked up): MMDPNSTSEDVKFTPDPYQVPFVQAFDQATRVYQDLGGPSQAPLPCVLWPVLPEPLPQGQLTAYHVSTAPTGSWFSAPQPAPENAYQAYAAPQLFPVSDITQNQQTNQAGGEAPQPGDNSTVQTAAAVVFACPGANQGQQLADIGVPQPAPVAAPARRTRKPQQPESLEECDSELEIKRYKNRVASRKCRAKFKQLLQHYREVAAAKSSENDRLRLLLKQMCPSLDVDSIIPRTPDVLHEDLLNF
NS3 helicase inh = inhibitors of Hepatitis C virus NS3 helicase. NS3 helicase DNA unwinding, Cy5 molecular beacon fluorescence. inhibition, % at 10.9 µM. 0.56% of 290,000 active;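 active means inhibition above the mean of all tested compounds plus 3 SD, set per campaign, cut at about 35% in these data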
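System: HCV NS3 helicase fragment; control set: DMSO and thioflavine S; technique: Cy5 fluorescence at 0 and 60 min, beacon hairpin quenching; reagent: beacon DNA duplex substrate plus ATP; replicates: singlicate; schedule: 1 h reaction at 25 °C, ATP-initiated; medium: MOPS buffer pH 6.5 with MgCl2, DTT, Tween20, BSA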
HCV core dimer = blocks dimerization of HCV core protein. inhibition, % at 5 µM. 0.33% of 300,000 active. TR-FRET GST/Flag-core106 dimerization, 1536-well;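 active means inhibition above the mean of all tested compounds plus 3 SD, set per screening campaign, cut at about 45% in these data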
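test system = GST/Flag-tagged HCV core106 proteins | probe or stimulus = Eu donor and XL665 acceptor anti-tag antibodies | times = compound-protein-antibody incubation 4 h at 22.5 °C | signal = TR-FRET, excitation 340 nm, emission 617 and 671 nm | measure = percent inhibition of core106 dimerization signal | controls = wells lacking GST-core106 and wells with excess unlabelled core106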
EBNA-1 inh = blocks EBNA-1 binding to DNA; EBNA-1 DNA binding, fluorescence polarization; inhibition, % at 14.8 µM; 0.34% of 300,000 active; in the data active means inhibition above about 28%
PfM18AAP inh = blocks P. falciparum M18 aspartyl aminopeptidase; recombinant PfM18AAP, H-Glu-NHMec fluorogenic cleavage; inhibition, % at 7.35 µM; 1.2% of 290,000 active;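 active means inhibition above the campaign mean inhibition over all tested compounds plus 3 SD, cut at about 28% in these data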
ALR inh = inhibitors of human sulfhydryl oxidase ALR; AID 485317; purified ALR, DTT oxidation, H2O2 HRP-luminol luminescence; 3.8% of 290,000 active; inhibition, % (concentration not given with the values);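 active means mean replicate inhibition above about 79%, with every replicate also reaching it, limit read from the data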
Target sequence (P55789 whole entry, looked up): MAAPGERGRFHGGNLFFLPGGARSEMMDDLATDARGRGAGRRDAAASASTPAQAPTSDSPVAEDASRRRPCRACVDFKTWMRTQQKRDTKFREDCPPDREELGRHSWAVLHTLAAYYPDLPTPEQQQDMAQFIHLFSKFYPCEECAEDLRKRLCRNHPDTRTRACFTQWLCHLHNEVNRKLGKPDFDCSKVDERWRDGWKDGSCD
EBNA-1 confirm = EBNA-1 (EBV) inhibition, confirmation | shares compounds with EBNA-1 inh | Recombinant EBNA-1 DBD, Cy5-DNA fluorescence polarization | inhibition, % at 14.8 µM | 35% of 830 active;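 active means mean inhibition across replicates above a set limit taken from the earlier primary screen, cut at about 28% in these data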
ZTA DNA inh trip = counter-screen for EBNA-1 inhibitors: Epstein-Barr virus ZTA inhibitors, triplicate. shares compounds with EBNA-1 inh. 830 tested, under 10 active. inhibition, % at 11.1 µM. Zta-ZRE DNA binding, Cy5 fluorescence polarization;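 active means mean inhibition over triplicates above a set limit taken from the primary EBNA-1 screen, cut at about 37% in these data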;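 further: purified full length Zta protein with Cy5 labeled ZRE DNA probe; inhibitors lower polarization by freeing the labeled DNA probe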
A number is an active result.

What do the screens show for `COc1ccc(CC(=O)NNC(=O)c2cc(C)oc2C)cc1OC`?
ZTA counter: inactive; HCV core dimer: inactive; EBNA-1 inh: inactive

Results for O=C(COC(=O)c1cc2ccccc2cc1O)NC1CCCCC1 ?
ALR inh: inactive

Results for Nc1nc(-c2ccc3c(c2)CCCC3)cs1 ?
ZTA counter: inactive; NS3 helicase inh: inactive; HCV core dimer: inactive; EBNA-1 inh: 53; PfM18AAP inh: inactive; ALR inh: 99; EBNA-1 confirm: inactive; ZTA DNA inh trip: inactive

How did CCC(=O)Nc1cccc2cccnc12 do in these assays?
ZTA counter: inactive; NS3 helicase inh: inactive; HCV core dimer: inactive; EBNA-1 inh: inactive; PfM18AAP inh: inactive; ALR inh: inactive

What do the screens show for `Cn1c(SCC(=O)NNC(=O)c2ccccc2Br)nnc1C(F)(F)F`?
ZTA counter: inactive

What do the screens show for `N#Cc1cc(-c2cccc(Cl)c2)c[nH]c1=O`?
ZTA counter: inactive; NS3 helicase inh: inactive; HCV core dimer: inactive; EBNA-1 inh: inactive; PfM18AAP inh: inactive; ALR inh: inactive

How did COc1ccc(-n2c(SCC(=O)Nc3ccccc3)nnc2-c2ccc(NS(=O)(=O)c3ccc(C)cc3)cc2)cc1 do in these assays?
ZTA counter: inactive; NS3 helicase inh: inactive; HCV core dimer: 52; EBNA-1 inh: 71; PfM18AAP inh: inactive; EBNA-1 confirm: 28; ZTA DNA inh trip: inactive

Results for N#Cc1c(Nc2ccccc2)sc(C(=O)C2CC2)c1N ?
ZTA counter: inactive; NS3 helicase inh: inactive; HCV core dimer: inactive; EBNA-1 inh: inactive; PfM18AAP inh: inactive; ALR inh: inactive

Results for Cc1cc(C)n(-c2ccc(C(=O)OCC(=O)NC(c3ccccc3)c3ccccc3)cc2)n1 ?
ZTA counter: inactive; NS3 helicase inh: inactive; HCV core dimer: inactive; EBNA-1 inh: 32; PfM18AAP inh: inactive; ALR inh: inactive; EBNA-1 confirm: inactive; ZTA DNA inh trip: inactive

Results for COc1cccc(C2C(C#N)=C(N)N(N(C)C)C3=C2C(=O)CC(C)(C)C3)c1OC (centres undefined) ?
ZTA counter: inactive; NS3 helicase inh: inactive; HCV core dimer: inactive; EBNA-1 inh: inactive; PfM18AAP inh: inactive; ALR inh: inactive

Results for COc1ccc(CCNC(=O)c2sc(=S)n(C)c2N)cc1 ?
ZTA counter: inactive; NS3 helicase inh: inactive; HCV core dimer: inactive; EBNA-1 inh: 28; PfM18AAP inh: inactive; ALR inh: inactive; EBNA-1 confirm: inactive; ZTA DNA inh trip: inactive

How did CC1CC(C)CN(S(=O)(=O)c2ccc(C(=O)NCc3ccc4c(c3)OCO4)cc2)C1 (centres undefined) do in these assays?
ZTA counter: inactive; NS3 helicase inh: inactive; HCV core dimer: inactive; EBNA-1 inh: 53; PfM18AAP inh: inactive; ALR inh: inactive; EBNA-1 confirm: inactive; ZTA DNA inh trip: inactive

How did O=C(CSc1nnc(-c2ccc(O)cc2)o1)Nc1ccc2c(c1)OCCO2 do in these assays?
ZTA counter: inactive; NS3 helicase inh: inactive; HCV core dimer: inactive; EBNA-1 inh: 34; PfM18AAP inh: inactive; ALR inh: inactive; EBNA-1 confirm: inactive; ZTA DNA inh trip: inactive

How did Cc1nn(C)c(C(=O)N/N=C/c2ccc(-c3ccccc3)cc2)c1Cl do in these assays?
ZTA counter: inactive; NS3 helicase inh: inactive; HCV core dimer: inactive; EBNA-1 inh: 37; PfM18AAP inh: inactive; ALR inh: inactive; EBNA-1 confirm: 28; ZTA DNA inh trip: inactive

How did c1ccc(Nc2nc(-c3cccs3)cs2)nc1 do in these assays?
ZTA counter: inactive; NS3 helicase inh: inactive; HCV core dimer: inactive; EBNA-1 inh: inactive; PfM18AAP inh: inactive; ALR inh: inactive

What do the screens show for `CCN1C(=NCCc2cccs2)N[C@@H](c2cccs2)C(C(=O)OC)=C1C`?
ZTA counter: inactive; NS3 helicase inh: inactive; HCV core dimer: inactive; EBNA-1 inh: inactive; PfM18AAP inh: inactive; ALR inh: inactive

What do the screens show for `CCOc1ccc(Nc2ncnc3c2nnn3Cc2ccccc2)cc1`?
ZTA counter: inactive; NS3 helicase inh: inactive; HCV core dimer: inactive; EBNA-1 inh: 36; PfM18AAP inh: inactive; ALR inh: inactive; EBNA-1 confirm: inactive; ZTA DNA inh trip: inactive

How did COc1ccc(-n2nc(C(=O)NCC(=O)NCc3cccc(F)c3)c3ccccc3c2=O)cc1Cl do in these assays?
ZTA counter: inactive; NS3 helicase inh: inactive; HCV core dimer: inactive; EBNA-1 inh: 28; PfM18AAP inh: inactive; ALR inh: inactive; EBNA-1 confirm: inactive; ZTA DNA inh trip: inactive

Results for Cc1ccc(S(=O)(=O)N(C)Cc2ccc(C(=O)N/N=C3\CC(=O)CC(C)(C)C3)cc2)cc1 ?
ZTA counter: inactive; NS3 helicase inh: inactive; HCV core dimer: inactive; EBNA-1 inh: inactive; PfM18AAP inh: inactive; ALR inh: inactive

What do the screens show for `COC(=O)c1ccc(NC(=O)Cn2nc(-c3ccncc3)nc2SCC(=O)Nc2nccs2)cc1`?
ZTA counter: inactive; NS3 helicase inh: inactive; HCV core dimer: inactive; EBNA-1 inh: 51.7; PfM18AAP inh: inactive; ALR inh: inactive; EBNA-1 confirm: 34.9; ZTA DNA inh trip: inactive

How did O=C1N/C(=C\c2ccccc2)C(O)=C1C=NCc1ccccc1 do in these assays?
ZTA counter: inactive; NS3 helicase inh: inactive; HCV core dimer: inactive; EBNA-1 inh: 33; PfM18AAP inh: inactive; EBNA-1 confirm: inactive; ZTA DNA inh trip: inactive

What do the screens show for `O=C(CCC(=O)NNC(=O)c1ccc(Cl)cc1Cl)NCc1ccccc1`?
ZTA counter: inactive; ALR inh: inactive

What do the screens show for `Cc1cccnc1NC(=O)CN1C(=O)c2ccccc2S1(=O)=O`?
ZTA counter: inactive; HCV core dimer: inactive; EBNA-1 inh: inactive; ALR inh: inactive

Results for COc1ccc(OC)c(NC(=O)CN2C(=O)C(C)N(c3ccc(C)cc3)C2=O)c1 (centres undefined) ?
ZTA counter: inactive; ALR inh: inactive

What do the screens show for `Cc1ccc(C(=O)COC(=O)CNC(=O)CN2C(=O)c3ccccc3C2=O)cc1`?
ZTA counter: inactive; NS3 helicase inh: inactive; HCV core dimer: inactive; EBNA-1 inh: 33; PfM18AAP inh: inactive; ALR inh: inactive; EBNA-1 confirm: 28; ZTA DNA inh trip: inactive

How did Cc1ccc(-c2csc3ncnc(SCC(=O)Nc4nnc(C)s4)c23)cc1 do in these assays?
ZTA counter: inactive; NS3 helicase inh: inactive; HCV core dimer: inactive; EBNA-1 inh: 38.5; PfM18AAP inh: inactive; ALR inh: inactive; EBNA-1 confirm: inactive; ZTA DNA inh trip: inactive

Screens as filed in PubChem.
